From ChEMBL document CHEMBL3046693, “Discovery and characterization of sulfoxaflor, a novel insecticide targeting sap-feeding pests” (J Agric Food Chem, 2011)
Converted amounts (≈) assume the structure as drawn. The source made the active and inactive calls. The calls are words filed in the database; no cut-off is given here.

Tests used:
Aphis gossypii = test: Insecticidal activity against Aphis gossypii (cotton aphid) DAS lab strain by leaf disk bioassay; assay type: functional; details: foliar
Myzus persicae [1] = test: Insecticidal activity against drug resistant Myzus persicae R-4013A (green peach aphid) by leaf disk bioassay; assay type: functional; details: foliar
Myzus persicae [2] = test: Insecticidal activity against Myzus persicae S-USIL (green peach aphid) by leaf disk bioassay; assay type: functional; details: foliar
Myzus persicae [3] = test: Insecticidal activity against Myzus persicae (green peach aphid) DAS lab strain by leaf disk bioassay; assay type: functional; details: foliar
Bemisia tabaci [4] = test: Insecticidal activity against Bemisia tabaci DAS (sweet potato whitefly) lab strain by leaf disk bioassay; assay type: functional; details: foliar
Bemisia tabaci [5] = test: Resistance index, ratio of LC50 for rothamsted-resistant Bemisia tabaci Q-biotype R-CHLORAKA (sweet potato whitefly) to LC50 for Bemisia tabaci SUD-S; assay type: functional
Myzus persicae [6] = test: Resistance index, ratio of LC50 for drug resistant Myzus persicae R-4013A (green peach aphid) to LC50 for Myzus persicae S-USIL; assay type: functional
Bemisia tabaci [7] = test: Insecticidal activity against rothamsted-resistant Bemisia tabaci Q-biotype R-CHLORAKA (sweet potato whitefly) by leaf disk bioassay; assay type: functional; details: foliar
Bemisia tabaci [8] = test: Insecticidal activity against Bemisia tabaci SUD-S (sweet potato whitefly) by leaf disk bioassay; assay type: functional; details: foliar
CYP6G1 [9] = test: Drug metabolism in Drosophila melanogaster D.mel-2 cells over-expressing in CYP6G1 assessed as drug recovery measured 24 hr post dose by HPLC method; assay type: ADME; details: D.mel-2 cells over-expressing CYP6G1, read-out: Drug recovery
[10] = (§1) Drug metabolism in Drosophila melanogaster D.mel-2 cells deficient in CYP6G1 assessed as drug recovery measured 24 hr post dose by HPLC method; assay type: ADME; details: 24 h
Bemisia tabaci [11] = test: Insecticidal activity against Bemisia tabaci S-4971BT1 (sweet potato whitefly) by leaf disk bioassay; assay type: functional; details: S-4971BT1, foliar
Bemisia tabaci [12] = test: Insecticidal activity against rothamsted-resistant Bemisia tabaci Q-biotype R-4971BT9 (sweet potato whitefly) by leaf disk bioassay; assay type: functional; details: Q-biotype R-4971BT9, foliar
Bemisia tabaci [13] = test: Insecticidal activity against rothamsted-resistant Bemisia tabaci R-4991BT1 (sweet potato whitefly) by leaf disk bioassay; assay type: functional; details: R-4991BT1, foliar
Bemisia tabaci [14] = test: Insecticidal activity against DAS-susceptible Bemisia tabaci S-4971BT1 (sweet potato whitefly) by leaf disk bioassay; assay type: functional; details: S-4971BT1, foliar
Bemisia tabaci [15] = test: Insecticidal activity against DAS insecticide-resistant Bemisia tabaci B-biotype R-PBI (sweet potato whitefly) by leaf disk bioassay; assay type: functional; details: foliar
Bemisia tabaci [16] = test: Insecticidal activity against drug sensitive Bemisia tabaci DAS (sweet potato whitefly) lab strain by leaf disk bioassay; assay type: functional; details: foliar
Drosophila melanogaster = test: Activation of Drosophila melanogaster nicotinic acetylcholine receptor alpha2 expressed in Xenopus laevis co-expressing chicken nicotinic acetylcholine receptor beta2 subunit by electrophysiology method
Procedure, shortened: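 Drosophila α2 cRNA co-injected with chicken β2 and C. elegans ric-3 chaperone into defolliculated X. laevis oocytes (≤50 nL at 1 ng/nL). Oocytes held singly in ND-96 (pH 7.6) at 18 °C and recorded 1-4 days after injection on an automated oocyte recording system.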

Myzus persicae [17] = test: Insecticidal activity against Myzus persicae (green peach aphid) infested UV irradiated leaves of pepper plant exposed to compound at 124 ppm assessed as insect control efficacy post 7 days UV exposure relative to untreated control; assay type: functional
Procedure, shortened: (§2)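 Aphid control on treated UV-exposed pepper leaves scored 3 days after infestation; four replicates per treatment and time point.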

Myzus persicae [18] = test: Insecticidal activity against Myzus persicae (green peach aphid) infested UV irradiated leaves of pepper plant exposed to compound at 124 ppm assessed as insect control efficacy post 3 days UV exposure relative to untreated control; assay type: functional; procedure, shortened: as §2
Myzus persicae [19] = test: Insecticidal activity against Myzus persicae (green peach aphid) infested UV irradiated leaves of pepper plant exposed to compound at 124 ppm assessed as insect control efficacy post 0 day UV exposure relative to untreated control; assay type: functional; procedure, shortened: as §2
Bemisia tabaci [20] = test: Resistance index, ratio of LC50 for rothamsted-resistant Bemisia tabaci Q-biotype R-4971BT9 (sweet potato whitefly) to LC50 for Bemisia tabaci S-4971BT1; assay type: functional
Bemisia tabaci [21] = test: Resistance index, ratio of LC50 for drug resistant rothamsted-resistant Bemisia tabaci R-4991BT1 (sweet potato whitefly) to LC50 for DAS-susceptible Bemisia tabaci S-4971BT1; assay type: functional
Bemisia tabaci [22] = test: Resistance index, ratio of LC50 for DAS insecticide-resistant Bemisia tabaci B-biotype R-PB (sweet potato whitefly) to LC50 for drug sensitive Bemisia tabaci DAS lab strain; assay type: functional
CYP6G1 [23] = test: as §1; assay type: ADME; details: D.mel-2 cells deficient in CYP6G1, read-out: Drug recovery
[24] = Stability assessed as half life for photolysis in UV chamber at 1000 ppm by HPLC method; assay type: physicochemical
Myzus persicae [25] = test: Displacement of [3H]imidacloprid from nicotinic acetylcholine receptor in Myzus persicae (green peach aphid) homogenates by scintillation counting
Procedure, shortened: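 Frozen (-80 °C) aphids homogenized at 4 °C in sucrose/Tris/EDTA/PMSF buffer (pH 7.2), filtered, spun 3500 rpm 15 min then 17500 rpm 20 min (4 °C). Pellet resuspended in 120 mM NaCl, 50 mM Tris (pH 7.4). ~2 nM [3H]IMI, 70 μg protein/well and competitor for 60 min at ~22 °C. Protein-started, filtration-stopped, scintillation-counted; total and filter binding measured.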

Compound | LC50 (Aphis gossypii) [µg/mL] | LC50 (Myzus persicae [1]) [µg/mL] | LC50 (Myzus persicae [2]) [µg/mL] | LC50 (Myzus persicae [3]) [µg/mL] | LC50 (Bemisia tabaci [4]) [µg/mL] | RatioLC50 (Bemisia tabaci [5]) | RatioLC50 (Myzus persicae [6]) | LC50 (Bemisia tabaci [7]) [µg/mL] | LC50 (Bemisia tabaci [8]) [µg/mL] | remaining at 24 h (CYP6G1 [9]) [%] | LC50 (Bemisia tabaci [11]) [µg/mL] | LC50 (Bemisia tabaci [12]) [µg/mL] | LC50 (Bemisia tabaci [13]) [µg/mL] | LC50 (Bemisia tabaci [14]) [µg/mL] | LC50 (Bemisia tabaci [15]) [µg/mL] | LC50 (Bemisia tabaci [16]) [µg/mL] | Activity (Drosophila melanogaster) | Efficacy (Myzus persicae [17]) [%] | Efficacy (Myzus persicae [18]) [%] | Efficacy (Myzus persicae [19]) [%] | further results
CC(c1ccc(Cl)nc1)S(C)(=O)=NC#N (configuration not stated) | 3 (≈ 12.3 µM) | 12.5 (≈ 51.3 µM) | 62.3 (≈ 256 µM) | 0.374 (≈ 1.53 µM) | 0.29 (≈ 1.19 µM) | 2.9 | 0.2 | 13.2 (≈ 54.2 µM) | 4.48 (≈ 18.4 µM) | – | – | – | – | – | – | – | – | – | – | – | –
C/C(=N\C#N)N(C)Cc1ccc(Cl)nc1 [ACETAMIPRID] | – | – | – | – | – | – | – | – | – | 0 | – | – | – | – | – | – | – | – | – | – | Drug recovery [10]: 122.7%
O=[N+]([O-])/N=C1\NCCN1Cc1ccc(Cl)nc1 [IMIDACLOPRID] | 7.8 (≈ 30.5 µM) | 15.3 (≈ 59.8 µM) | 0.896 (≈ 3.5 µM) | 0.09 (≈ 0.352 µM) | 0.37 (≈ 1.45 µM) | >833 | 17.1 | > 1000 | 1.23 (≈ 4.81 µM) | – | 4.4 (≈ 17.2 µM) | 4500 (≈ 17600 µM) | > 1000 | 4.4 (≈ 17.2 µM) | 174 (≈ 681 µM) | 0.2 (≈ 0.782 µM) | Active | 21 | 42 | 100 | RatioLC50 (Bemisia tabaci [20]): 1022; RatioLC50 (Bemisia tabaci [21]): >230; RatioLC50 (Bemisia tabaci [22]): 870
O=[N+]([O-])NC1=NCCN1Cc1ccc(Cl)nc1 [IMIDACLOPRID] | – | – | – | – | – | – | – | – | – | 4.5 | – | – | – | – | – | – | – | – | – | – | remaining at 24 h (CYP6G1 [23]): 115%; half-life at 1000 ppm [24]: 420 min
CC(c1ccc(C(F)(F)F)nc1)S(C)(=O)=NC#N (configuration not stated) [SULFOXAFLOR] | 0.2 (≈ 0.721 µM) | 1.52 (≈ 5.48 µM) | 4.13 (≈ 14.9 µM) | 0.074 (≈ 0.267 µM) | 0.85 (≈ 3.07 µM) | 2.8 | 0.37 | 5 (≈ 18 µM) | 1.8 (≈ 6.49 µM) | 108 | 18 (≈ 64.9 µM) | 39 (≈ 141 µM) | 28 (≈ 101 µM) | 18 (≈ 64.9 µM) | 6.4 (≈ 23.1 µM) | 2.8 (≈ 10.1 µM) | Active | 90 | 100 | 100 | Activity (Myzus persicae [25]): Active; remaining at 24 h (CYP6G1 [23]): 105%; half-life at 1000 ppm [24]: 5280 min; RatioLC50 (Bemisia tabaci [20]): 2.2; RatioLC50 (Bemisia tabaci [21]): 1.6; RatioLC50 (Bemisia tabaci [22]): 2.3
